Assay results of several laboratories.
Lines come from different studies, so protocols differ.
Target: Serine/threonine-protein kinase Chk2 (CHEK2, Homo sapiens, UniProt O96017)

Cc1cnn2ncc(-c3ccnc(N(C)C)n3)c2c1  remaining binding (binding; 1 µM): 84%
CC(C)(O)c1cncc(-c2nc3ccc(F)cc3n2C2CC2)c1  remaining binding (cell-free assay, competition with immobilised ligand; 1 µM): 100%
Cc1cnc(Nc2ccc(C(=O)N3CCC(N4CCCC4)CC3)cc2)nc1-c1cc2ccccc2s1  remaining binding (binding, competition with immobilised ligand; 1 µM): 100%
C[C@@]1(Cc2ccc(C#N)cc2)C(=O)N(c2cc(Cl)cc(Cl)c2)c2ncc(C(=O)NC3(c4nc(C5CCC5)no4)CC3)n21  remaining binding (cell-free assay, competition with immobilised ligand; 1 µM): 100%
CNC(=O)[C@@H]1CC[C@@H](n2c(-c3ccc4cnccc4c3)nc3ccc(C(=O)NCc4cccc(C(N)=O)c4)cc32)C1  remaining binding (binding, competition with immobilised ligand; 1 µM): 100%
c1cnn2ncc(-c3ccnc(N4CCC45COC5)n3)c2c1  remaining binding (binding; 1 µM): 77%
CCS(=O)(=O)c1cc2cc(C[C@@](O)(CC(C)(C)c3ccc(F)cc3C(N)=O)C(F)(F)F)[nH]c2cn1  remaining binding (cell-free assay, competition with immobilised ligand; 1 µM): 84%
O=C(Nc1c[nH]nc1C(=O)NC1CCNCC1)c1cc(F)cc(F)c1  remaining binding (binding, competition with immobilised ligand; 1 µM): 100%
CN(C)c1nccc(-c2cnn3ncccc23)n1  remaining binding (binding; 1 µM): 100%
C=CC(=O)N1CCC(C(=O)NCC(=O)N2CCN(c3nc(-c4cnc(N)nc4C(F)F)nc(N4CCOCC4)n3)CC2)CC1  remaining binding (binding, competition with immobilised ligand; 1 µM): 88%
CN(CCCC(F)(F)F)c1nccc(-c2cnn3ncccc23)n1  remaining binding (binding; 1 µM): 99%
COc1ncc2cc3ccccc3nc2c1C#N  remaining binding (cell-free assay, competition with immobilised ligand; 5 µM): 100%
CN(C)C(=O)Cn1cc(-c2nc(C3(c4ccc(-c5cnc(N)nc5)cc4)CC3)no2)cn1  remaining binding (cell-free assay, competition with immobilised ligand; 1 µM): 100%
O=C(c1ccc(Nc2nccc(-c3cc4ccccc4s3)n2)cc1)N1CCC(N2CCCC2)CC1  remaining binding (binding, competition with immobilised ligand; 1 µM): 100%
N#Cc1ccc(Nc2ccc3[nH]c(=O)[nH]c3c2)c(Cl)c1  remaining binding (cell-free assay, competition with immobilised ligand; 1 µM): 100%
O=C(c1ccc(Nc2ncc(Cl)c(-c3ccc(Cl)s3)n2)cc1)N1CCC(N2CCCC2)CC1  remaining binding (binding, competition with immobilised ligand; 1 µM): 87%
C[C@H]1CCN(c2nccc(-c3cnn4ncccc34)n2)C1  remaining binding (binding; 1 µM): 94%
COc1cnc(Nc2cccc(S(N)(=O)=O)c2)nc1N1CCN(c2ccccc2)CC1  remaining binding (binding, competition with immobilised ligand; 1 µM): 96%
FC(F)(F)Oc1cccc(-c2cnc3ccc(-c4ccncc4)nn23)c1  remaining binding (cell-free assay, competition with immobilised ligand; 5 µM): 74%
CC1CCCN1c1nccc(-c2cnn3ncccc23)n1 (stereo not drawn)  remaining binding (binding; 1 µM): 100%
CC(=O)c1c(NS(C)(=O)=O)c2cc(-c3ccc(Cl)cc3)c(-c3ccc(Cl)cc3Cl)nc2n(C)c1=O  remaining binding (cell-free assay, competition with immobilised ligand; 1 µM): 100%
COc1cc(C(=O)N2CCC(N3CCN(C)CC3)CC2)ccc1Nc1ncc2c(n1)N(C)c1ccccc1C(=O)N2C  remaining binding (binding, competition with immobilised ligand; 10 µM): 66%
N[C@H]1CCN(c2nccc(-c3cnn4ncccc34)n2)C1  remaining binding (binding; 1 µM): 98%
CCCOc1ccc([C@@H]2[C@@H](C(=O)O)[C@H](c3ccc4c(c3)OCO4)CN2CC(=O)Nc2c(CC)cccc2CC)cc1  remaining binding (cell-free assay, competition with immobilised ligand; 1 µM): 98%
